Activity calls are given as the source filed them. No cut-off for these calls is given here.
Columns and labels:
[1] = Antitumor activity against mouse early Lewis lung carcinoma allografted in BDF1 mouse assessed as increase in host life span at 26 mg/kg, ip administered as single dose on 1 or 2 days post-tumor implantation; assay type: functional; settings: route intraperitoneal
How it was run: (§1)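 BDF1 mice (C57Blk/6 × DBA/2) implanted sc by trocar with ~40 mg Lewis lung tumor fragments from bacteriologically sterile donor tumors. Single ip dose on day 1 or 2, as a solution or suspension in water (CMC or gum acacia) or saline (HPC or Tween 80). Read-out is […]. Same-dose toxicity controls were run in nontumor-bearing mice.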

[2] = Antitumor activity against mouse early Lewis lung carcinoma allografted in BDF1 mouse assessed as increase in host life span at 34 mg/kg, ip administered as single dose on 1 or 2 days post-tumor implantation; assay type: functional; settings: route intraperitoneal; how it was run: as §1
[3] = Antitumor activity against mouse advanced Lewis lung carcinoma allografted in BDF1 mouse assessed as increase in host life span at 26 mg/kg, ip administered as single dose on 7th day post-tumor implantation; assay type: functional; settings: route intraperitoneal
How it was run: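 BDF1 mice (C57Blk/6 × DBA/2) implanted sc by trocar with about 40 mg Lewis lung tumor fragments from bacteriologically sterile donors. Advanced-disease groups held tumors of about 400 mg by day 6-7, sized by caliper (w = ab²/2). Single ip injection on day 7, in water or saline vehicle, at or below the LD10 in normal mice. Tumors measured at least twice weekly.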

[4] = Antitumor activity against mouse early Lewis lung carcinoma allografted in BDF1 mouse assessed as time delay in tumor growth at 26 mg/kg, ip administered as single dose on 1 or 2 days post-tumor implantation; assay type: functional; settings: route intraperitoneal
How it was run: (§2)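 BDF1 mice (C57Blk/6 × DBA/2) implanted sc by trocar with ~40 mg Lewis lung tumor fragments from bacteriologically sterile donors. A single ip dose was given on day 1 or 2, as a solution or suspension in water or saline with suspending agent, at ≤0.5 ml. Tumors were measured by caliper at least twice weekly, with weight = ab²/2. Delay was taken as the days for the tumor to reach 1 g.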

[5] = Antitumor activity against mouse early Lewis lung carcinoma allografted in BDF1 mouse assessed as time delay in tumor growth at 34 mg/kg, ip administered as single dose on 1 or 2 days post-tumor implantation; assay type: functional; settings: route intraperitoneal; how it was run: as §2
[6] = Antitumor activity against mouse early Lewis lung carcinoma allografted in ip dosed BDF1 mouse assessed as disease cure administered as single dose on 1 or 2 days post-tumor implantation measured for 80 days post-drug treatment; assay type: functional
How it was run: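 BDF1 mice implanted sc by trocar with ~40 mg Lewis lung fragments from sterile donor tumors. A single ip dose was given on day 1 or 2 after implant, in water or saline vehicle. Cures were scored in animals observed for at least 80 days after treatment. Drug-toxicity controls were matched non-tumor-bearing mice monitored for body weight and deaths.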

[7] = Ratio of ED50 for antitumor activity against mouse L1210 cells allografted in ip dosed mouse to LD10 for mouse
Mus musculus [8] = experiment: Antitumor activity against mouse advanced Lewis lung carcinoma allografted in ip dosed BDF1 mouse assessed as complete regression of established tumor administered as single dose on day 6 or 7 post-tumor implantation; assay type: functional, organism-based
How it was run: (§3)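 BDF1 mice (C57Blk/6 × DBA/2) implanted sc by trocar with Lewis lung tumor fragments of about 40 mg, taken only from bacteriologically sterile donor tumors. Mice bearing tumors of about 400 mg (day 6-7) were selected. Each received a single ip dose on day 7, at or below the LD10 in normal mice. Groups were of 10 mice. Tumor weight was taken from calipers as w = ab²/2, measured at least twice weekly. Matched non-tumor mice served as toxicity controls.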

Mus musculus [9] = experiment: Antitumor activity against mouse advanced Lewis lung carcinoma allografted in ip dosed BDF1 mouse assessed as disease cure administered as single dose on day 6 or 7 post-tumor implantation; assay type: functional, organism-based; how it was run: as §3
[10] = Antitumor activity against mouse advanced Lewis lung carcinoma allografted in ip dosed BDF1 mouse assessed as increase in host lifespan administered as single dose on day 6 or 7 post-tumor implantation; assay type: functional
How it was run: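 Advanced Lewis lung model: about 40 mg fragments implanted sc by trocar into BDF1 mice, and mice with tumors of about 400 mg (day 6-7) selected. Tumor weight from calipers, w = ab²/2. Agent given as one ip dose in distilled water or physiological saline. Nontumor-bearing mice received matching doses as toxicity controls.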

[11] = Antitumor activity against mouse early Lewis lung carcinoma allografted in BDF1 mouse assessed as increase in host life span at 20 mg/kg, ip administered as single dose on 1 or 2 days post-tumor implantation; assay type: functional; settings: route intraperitoneal; how it was run: as §1
[12] = Antitumor activity against mouse early Lewis lung carcinoma allografted in BDF1 mouse assessed as increase in host life span at 30 mg/kg, ip administered as single dose on 1 or 2 days post-tumor implantation; assay type: functional; settings: route intraperitoneal; how it was run: as §1
[13] = Antitumor activity against mouse early Lewis lung carcinoma allografted in BDF1 mouse assessed as time delay in tumor growth at 20 mg/kg, ip administered as single dose on 1 or 2 days post-tumor implantation; assay type: functional; settings: route intraperitoneal; how it was run: as §2
[14] = Antitumor activity against mouse early Lewis lung carcinoma allografted in BDF1 mouse assessed as time delay in tumor growth at 30 mg/kg, ip administered as single dose on 1 or 2 days post-tumor implantation; assay type: functional; settings: route intraperitoneal; how it was run: as §2
[15] = Antitumor activity against mouse early Lewis lung carcinoma allografted in BDF1 mouse assessed as increase in host life span at 38 mg/kg, ip administered as single dose on 1 or 2 days post-tumor implantation; assay type: functional; settings: route intraperitoneal; how it was run: as §1
[16] = Antitumor activity against mouse early Lewis lung carcinoma allografted in BDF1 mouse assessed as increase in host life span at 25 mg/kg, ip administered as single dose on 1 or 2 days post-tumor implantation; assay type: functional; settings: route intraperitoneal; how it was run: as §1
[17] = Antitumor activity against mouse early Lewis lung carcinoma allografted in BDF1 mouse assessed as time delay in tumor growth at 38 mg/kg, ip administered as single dose on 1 or 2 days post-tumor implantation; assay type: functional; settings: route intraperitoneal; how it was run: as §2
[18] = Antitumor activity against mouse early Lewis lung carcinoma allografted in BDF1 mouse assessed as time delay in tumor growth at 25 mg/kg, ip administered as single dose on 1 or 2 days post-tumor implantation; assay type: functional; settings: route intraperitoneal; how it was run: as §2

Structure (SMILES)	ILS at 26 mg/kg [1] [%]	ILS at 34 mg/kg [2] [%]	ILS at 26 mg/kg [3] [%]	Time [4] [days]	Time [5] [days]	Activity [6] [%]	Ratio [7]	inhibition (Mus musculus [8])	Activity (Mus musculus [9])	ILS [10] [%]	ILS at 20 mg/kg [11] [%]	ILS at 30 mg/kg [12] [%]	Time [13] [days]	Time [14] [days]	ILS at 38 mg/kg [15] [%]	ILS at 25 mg/kg [16] [%]	Time [17] [days]	Time [18] [days]
O=NN(CCCl)C(=O)N[C@H]1CC[C@H](CC(=O)O)CC1	34	23	24	10	11	>50	0.3	inactive	inactive	>25								
C[C@H]1SC[C@@H](NC(=O)N(CCCl)N=O)CS1						10	0.4	inactive		<25	0	42	8.1	18				
O=NN(CCCl)C(=O)N[C@H]1CC[C@@H](CC(=O)O)CC1						>50	0.4	inactive		<25					42	59	9.2	8.2
